Data published in ChEMBL document CHEMBL3616442, “Unconventional Knoevenagel-type indoles: Synthesis and cell-based studies for the identification of pro-apoptotic agents” (Eur J Med Chem, 2015).

Tests used:
NCI-H226 = test: Growth inhibition of human NCI-H226 cells after 48 hrs by sulforhodamine B assay; type: functional; conditions: NCI-H226, 48 h
Summary of the method: (§1)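 NCI 60-cell-line screen. Compounds tested at five 10-fold dilutions from 10^-4 to 10^-8 M. Cells exposed for the last 48 h of a 72 h incubation, growth estimated by sulforhodamine B protein assay. GI50 is the concentration giving 50% growth inhibition. Values beyond the tested range are expressed as greater or lesser than the extreme concentration.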

786-0 = test: Growth inhibition of human 786-0 cells after 48 hrs by sulforhodamine B assay; type: functional; conditions: 786-0, 48 h; summary of the method: as §1
OVCAR-3 = test: Growth inhibition of human OVCAR3 cells after 48 hrs by sulforhodamine B assay; type: functional; conditions: OVCAR-3, 48 h; summary of the method: as §1
OVCAR-8 = test: Growth inhibition of human OVCAR8 cells after 48 hrs by sulforhodamine B assay; type: functional; conditions: OVCAR-8, 48 h
[1] = Growth inhibition of human EKVX cells after 48 hrs by sulforhodamine B assay; type: functional; summary of the method: as §1
[2] = Growth inhibition of human Hs 578T cells after 48 hrs by sulforhodamine B assay; type: functional; summary of the method: as §1
[3] = Growth inhibition of human SF539 cells after 48 hrs by sulforhodamine B assay; type: functional; conditions: SF-539, 48 h
[4] = Growth inhibition of human SF295 cells after 48 hrs by sulforhodamine B assay; type: functional; conditions: SF-295, 48 h
SK-MEL-28 [5] = test: Growth inhibition of human SK-MEL-28 cells after 48 hrs by sulforhodamine B assay; type: functional; conditions: SK-MEL-28, 48 h
NCI-H23 = test: Growth inhibition of human NCI-H23 cells after 48 hrs by sulforhodamine B assay; type: functional; conditions: NCI-H23, 48 h; summary of the method: as §1
UACC-62 = test: Growth inhibition of human UACC62 cells after 48 hrs by sulforhodamine B assay; type: functional; conditions: UACC-62, 48 h
MCF7 [6] = test: Growth inhibition of human MCF7 cells after 48 hrs by sulforhodamine B assay; type: functional; conditions: MCF7, 48 h; summary of the method: as §1
M14 = test: Growth inhibition of human M14 cells after 48 hrs by sulforhodamine B assay; type: functional; conditions: M14, 48 h; summary of the method: as §1
OVCAR-5 = test: Growth inhibition of human OVCAR5 cells after 48 hrs by sulforhodamine B assay; type: functional; conditions: OVCAR-5, 48 h
UO-31 = test: Growth inhibition of human UO31 cells after 48 hrs by sulforhodamine B assay; type: functional; conditions: UO-31, 48 h
[7] = Growth inhibition of human HCC2998 cells after 48 hrs by sulforhodamine B assay; type: functional; conditions: HCC 2998, 48 h; summary of the method: as §1
NCI-H460 = test: Growth inhibition of human NCI-H460 cells after 48 hrs by sulforhodamine B assay; type: functional; conditions: NCI-H460, 48 h; summary of the method: as §1
CCRF-CEM [8] = test: Growth inhibition of human CCRF-CEM cells after 48 hrs by sulforhodamine B assay; type: functional; summary of the method: as §1
CCRF-SB = test: Cytotoxicity against human CCRF-SB cells after 96 hrs by MTT assay; type: functional, cell-based
Summary of the method: (§2)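 ATCC cell lines, mycoplasma-free by Hoechst staining. Haematological lines in RPMI-1640, solid-tumour and normal fibroblast lines in their own media, all with 10% FCS and antibiotics, at 37 °C in 5% CO₂. Compounds added as serial dilutions from a 100 mM DMSO stock diluted in medium. Viability by MTT after 96 h at 37 °C. Mean ± SD of three independent determinations.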

MCF7 [9] = test: Cytotoxicity against human MCF7 cells after 96 hrs by MTT assay; type: functional, cell-based; conditions: MCF7, 96 h; summary of the method: as §2
HepG2 = test: Cytotoxicity against human HepG2 cells after 96 hrs by MTT assay; type: functional, cell-based; conditions: HepG2, 96 h; summary of the method: as §2
DU-145 = test: Cytotoxicity against human DU145 cells after 96 hrs by MTT assay; type: functional, cell-based; conditions: DU-145, 96 h; summary of the method: as §2
SK-MEL-28 [10] = test: Cytotoxicity against human SK-MEL-28 cells after 96 hrs by MTT assay; type: functional, cell-based; conditions: SK-MEL-28, 96 h; summary of the method: as §2
CCRF-CEM [11] = test: Cytotoxicity against human CCRF-CEM cells after 96 hrs by MTT assay; type: functional, cell-based; summary of the method: as §2
WIL2-NS = test: Cytotoxicity against human WIL2-NS cells after 96 hrs by MTT assay; type: functional, cell-based; summary of the method: as §2
[12] = Cytotoxicity against human SKMES1 cells after 96 hrs by MTT assay; type: functional, cell-based; conditions: SK-MES-1, 96 h; summary of the method: as §2
[13] = Cytotoxicity against human CRL7065 cells after 96 hrs by MTT assay; type: cell-based; conditions: CRL-7065, 96 h; summary of the method: as §2
MRC5 = test: Cytotoxicity against human MRC5 cells after 96 hrs by MTT assay; type: cell-based; conditions: MRC5, 96 h; summary of the method: as §2

Row | SMILES | GI50 (NCI-H226) | GI50 (786-0) | GI50 (OVCAR-3) | GI50 (OVCAR-8) | GI50 [1] | GI50 [2] | GI50 [3] | GI50 [4] | GI50 (SK-MEL-28 [5]) | GI50 (NCI-H23) | GI50 (UACC-62) | GI50 (MCF7 [6]) | GI50 (M14) | GI50 (OVCAR-5) | GI50 (UO-31) | GI50 [7] | GI50 (NCI-H460) | GI50 (CCRF-CEM [8]) | further results
1 | CC(=O)/C(=C\c1c(-c2ccccc2)[nH]c2ccccc12)S(=O)(=O)c1ccccc1 | 1.9 µM | 1.6 µM | 1.6 µM | 2.5 µM | 3.3 µM | 5 µM | 1.3 µM | 2.4 µM | 2 µM | 1.6 µM | 1 µM | 0.945 µM | 0.521 µM | 2 µM | 1.6 µM | 1.4 µM | 1.1 µM | 1.4 µM | –
2 | COc1ccc2[nH]c(-c3ccccc3)c(/C=C(\C#N)S(=O)(=O)c3ccccc3)c2c1 | 9.4 µM | 6.1 µM | 5 µM | 7.8 µM | 6.9 µM | 7.6 µM | 5.5 µM | 2.8 µM | 6.1 µM | 8 µM | 3.8 µM | 3.9 µM | 3.7 µM | 37.3 µM | 4 µM | 18.7 µM | 4.6 µM | 6.5 µM | EC50 (CCRF-SB): 1.9 µM; EC50 (MCF7 [9]): 12 µM; EC50 (HepG2): 9.6 µM; EC50 (DU-145): 10 µM; EC50 (SK-MEL-28 [10]): 10 µM; EC50 (CCRF-CEM [11]): 1.5 µM; EC50 (WIL2-NS): 2.8 µM; EC50 [12]: 12 µM; EC50 [13]: 11 µM; EC50 (MRC5): 14 µM
3 | COC(=O)/C(=C\c1c(-c2ccccc2)[nH]c2ccccc12)S(C)(=O)=O | 5 µM | 7.5 µM | 1.9 µM | 6.3 µM | 8.9 µM | 3.5 µM | 3.1 µM | 3.1 µM | 6 µM | 8 µM | 3.3 µM | 2.9 µM | 3.3 µM | 19.6 µM | 5.5 µM | 8.8 µM | 3.5 µM | 7.6 µM | –
4 | COc1ccc(-c2[nH]c3ccc(OC)cc3c2/C=C(\C#N)S(=O)(=O)c2ccccc2)cc1 | 3.7 µM | 2.1 µM | 0.359 µM | 3.1 µM | 3.3 µM | 0.538 µM | 0.51 µM | 0.76 µM | 0.787 µM | 0.946 µM | 0.66 µM | 0.851 µM | 0.5 µM | 4.6 µM | 3.1 µM | 2 µM | 0.687 µM | 1.3 µM | EC50 (CCRF-SB): 0.3 µM; EC50 (MCF7 [9]): 40 µM; EC50 (HepG2): 6.4 µM; EC50 (DU-145): 3 µM; EC50 (SK-MEL-28 [10]): > 100 µM; EC50 (CCRF-CEM [11]): 0.3 µM; EC50 (WIL2-NS): 0.5 µM; EC50 [12]: > 100 µM; EC50 [13]: > 100 µM; EC50 (MRC5): 22 µM
5 | N#C/C(=C\c1c(-c2ccccc2)[nH]c2ccccc12)S(=O)(=O)c1ccccc1 | 4.1 µM | 9.2 µM | 1.4 µM | 6 µM | 6.2 µM | 23.6 µM | 2.5 µM | 2.4 µM | 8.3 µM | 4.7 µM | 2.6 µM | 2.2 µM | 3.8 µM | 13.9 µM | 6.7 µM | 10.9 µM | 2.7 µM | 2.6 µM | –
6 | N#CC(C#N)=Cc1c(-c2ccccc2)[nH]c2ccccc12 | 4.1 µM | 8.6 µM | 1.8 µM | 6 µM | 5.8 µM | 2.3 µM | 2.1 µM | 1.6 µM | 5.1 µM | 4.7 µM | 2.6 µM | 1.1 µM | 1.9 µM | 19.7 µM | 11.1 µM | 10.4 µM | 2.1 µM | 2.4 µM | –
7 | CCOC(=O)C(=Cc1c(-c2ccccc2)[nH]c2ccccc12)C(=O)OCC | 11.4 µM | 12.9 µM | 4.2 µM | 4.1 µM | 12.4 µM | 3.8 µM | 14.5 µM | 7.6 µM | 7.7 µM | 2.9 µM | 4.6 µM | 4.5 µM | 4.2 µM | 18.5 µM | 4 µM | 10.1 µM | 3.8 µM | 2.6 µM | –
8 | COc1ccc2[nH]c(-c3ccccc3)c(C=C(C#N)C#N)c2c1 | 3.5 µM | 6.6 µM | 3.1 µM | 7.7 µM | 4.1 µM | 2.4 µM | 2.9 µM | 4.2 µM | 4.4 µM | 4.1 µM | 2.5 µM | 2.2 µM | 2.3 µM | 44.2 µM | 6.4 µM | 6.1 µM | 3.6 µM | 3.4 µM | –
